Reference: ChEMBL document CHEMBL1821586, “Identification and biological activities of new taccalonolide microtubule stabilizers” (J Med Chem, 2011)
Active and inactive are the calls of the source. No cut-off for these calls is given here.

How the values were obtained:
Mus musculus [1] = assay: Toxicity in B6C3F1 mouse allografted with mouse 16/C cells assessed as mean body weight loss at 40 mg/kg, iv administered on days 1,4,6 and day 8 or 9 (reference value: -2.2%); type: organism-based; design: dose 40 mg/kg, route intravenous; details: in vivo
[2] = Antitumor activity against mouse 16/C cells allografted in mouse B6C3F1 assessed as delay in tumor growth at 56 mg/kg, iv administered on days 1,4,6 and day 8 or 9 relative to control; type: functional
Summary of the method: (§1)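 Mammary 16/C fragments implanted s.c. bilaterally in female B6C3F1 mice on day 0, 5 mice/group, IV dosing in 0.2 ml. Tumors measured 2–3 times weekly. T-C = median days for treated vs control tumors to reach 1000 mg. Gross log cell kill = (T-C)/3.32×Td, with Td the doubling time from a log-linear fit of control tumor growth.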

[3] = Antitumor activity against mouse 16/C cells allografted in mouse B6C3F1 assessed as decrease in tumor mass at 40 mg/kg, iv administered on days 1,4,6 and day 8 or 9 relative to control; type: functional
Summary of the method: (§2)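 Female B6C3F1 mice (mean 19.3 ± 1.0 g) carried bilateral s.c. Mammary 16/C tumor fragments implanted day 0, 5 mice/group. […] All were given IV in 0.2 ml. Tumor mass = L×W²/2, measured 2–3 times weekly. %T/C = treated/control median mass, zeros included, taken when control tumors reach ~700–1200 mg.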

[4] = Antitumor activity against mouse 16/C cells allografted in mouse B6C3F1 assessed as gross log cell killing at 56 mg/kg, iv administered on days 1,4,6 and day 8 or 9 relative to control; type: functional
Summary of the method: (§3)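 Mammary 16/C tumor fragments implanted bilaterally s.c. in female B6C3F1 mice on day 0, 5 mice/group. Taccalonolides in 50% DMSO:50% Cremophor stock, diluted with sterile water, given i.v. in 0.2 ml on days 1, 4, 6, plus one dose 2–3 days later (A, N) or further doses days 8, 9, 11 (E). Tumor mass = length × width²/2, measured 2–3 times weekly. Gross log cell kill = (T-C)/3.32 × Td, with T-C the days to 1000 mg.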

HeLa [5] = assay: Induction of interphase microtubule bundling in human HeLa cells at 3.5 uM after 18 hrs by indirect immunofluorescence analysis; type: cell-based
HeLa [6] = assay: Cell cycle arrest in human HeLa cells assessed as accumulation of cells at G2/M phase at 3.5 uM after 18 hrs by flow cytometric analysis; type: functional, cell-based
Summary of the method: (§4)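 DNA stained with propidium iodide (Krishan's reagent); DNA content measured by flow cytometry and plotted as PI intensity vs events.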

HeLa [7] = assay: Inhibition of beta tubulin in human HeLa cells assessed asultiple abnormal mitotic spindle formation at 3.5 uM after 18 hrs by immunofluorescence analysis; type: cell-based
[8] = Antitumor activity against mouse 16/C cells allografted in mouse B6C3F1 assessed as gross log cell killing at 40 mg/kg, iv administered on days 1,4,6 and day 8 or 9 relative to control; type: functional; summary of the method: as §3
[9] = Antitumor activity against mouse 16/C cells allografted in mouse B6C3F1 assessed as delay in tumor growth at 40 mg/kg, iv administered on days 1,4,6 and day 8 or 9 relative to control; type: functional; summary of the method: as §1
[10] = Antitumor activity against mouse 16/C cells allografted in mouse B6C3F1 assessed as decrease in tumor mass at 56 mg/kg, iv administered on days 1,4,6 and day 8 or 9 relative to control; type: functional; summary of the method: as §2
[11] = Toxicity in B6C3F1 mouse allografted with mouse 16/C cells assessed as lethality at 56 mg/kg, iv; type: organism-based; design: dose 56 mg/kg, route intravenous; details: in vivo, read-out: Activity
HeLa [12] = assay: Antiproliferative activity against human HeLa cells after 48 hrs by SRB assay; type: functional, cell-based
Summary of the method: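 HeLa cells grown in BME with 10% FBS and 50 µg/ml gentamicin, drug-treated 48 h, proliferation read by SRB assay.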

Mus musculus [13] = assay: Toxicity in B6C3F1 mouse allografted with mouse 16/C cells assessed as mean body weight loss at 56 mg/kg, iv administered on days 1,4,6 and day 8 or 9 (reference value: -2.2%); type: organism-based; design: dose 56 mg/kg, route intravenous; details: in vivo
HeLa [14] = assay: Inhibition of beta tubulin in human HeLa cells assessed asultiple abnormal mitotic spindle formation at 1.3 uM after 18 hrs by immunofluorescence analysis; type: cell-based
[15] = Antitumor activity against mouse 16/C cells allografted in mouse B6C3F1 assessed as delay in tumor growth at 20 mg/kg, iv administered on days 1,4,6 and day 8 or 9 relative to control; type: functional; summary of the method: as §1
Mus musculus [16] = assay: Toxicity in B6C3F1 mouse allografted with mouse 16/C cells assessed as mean body weight loss at 20 mg/kg, iv administered on days 1,4,6 and day 8 or 9 (reference value: -2.2%); type: organism-based; design: dose 20 mg/kg, route intravenous; details: in vivo
Mus musculus [17] = assay: Toxicity in B6C3F1 mouse allografted with mouse 16/C cells assessed as mean body weight loss at 36 mg/kg, iv administered on days 1,4,6 and day 8 or 9 (reference value: -2.2%); type: organism-based; design: dose 36 mg/kg, route intravenous; details: in vivo
[18] = Antitumor activity against mouse 16/C cells allografted in mouse B6C3F1 assessed as gross log cell killing at 36 mg/kg, iv administered on days 1,4,6 and day 8 or 9 relative to control; type: functional; summary of the method: as §3
[19] = Toxicity in B6C3F1 mouse allografted with mouse 16/C cells assessed as lethality at 20 mg/kg, iv administered on days 1,4,6 and day 8 or 9 measured after 12 days relative to control; type: organism-based; design: dose 20 mg/kg, route intravenous; details: in vivo, read-out: Activity
Summary of the method: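 Female B6C3F1 mice, 5 per group, bore bilateral s.c. Mammary 16/C fragments. Taccalonolides in DMSO:Cremophor diluted with water were given i.v. on days 1, 4, 6 plus a later dose (A, N) or days 8, 9, 11 (E). Mice were weighed and observed daily, and lethality was recorded per group.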

[20] = Antitumor activity against mouse 16/C cells allografted in mouse B6C3F1 assessed as decrease in tumor mass at 36 mg/kg, iv administered on days 1,4,6 and day 8 or 9 relative to control; type: functional; summary of the method: as §2
[21] = Antitumor activity against mouse 16/C cells allografted in mouse B6C3F1 assessed as gross log cell killing at 20 mg/kg, iv administered on days 1,4,6 and day 8 or 9 relative to control; type: functional; summary of the method: as §3
[22] = Antitumor activity against mouse 16/C cells allografted in mouse B6C3F1 assessed as decrease in tumor mass at 20 mg/kg, iv administered on days 1,4,6 and day 8 or 9 relative to control; type: functional; summary of the method: as §2
HeLa [23] = assay: Cell cycle arrest in human HeLa cells assessed as accumulation of cells at G2/M phase at 1.3 uM after 18 hrs by flow cytometric analysis; type: functional, cell-based; summary of the method: as §4
HeLa [24] = assay: Induction of interphase microtubule bundling in human HeLa cells at 1.3 uM after 18 hrs by indirect immunofluorescence; type: cell-based
[25] = Antitumor activity against mouse 16/C cells allografted in mouse B6C3F1 assessed as delay in tumor growth at 36 mg/kg, iv administered on days 1,4,6 and day 8 or 9 relative to control; type: functional; summary of the method: as §1

**Q.** Which results are given for CC(=O)O[C@@H]1[C@H]2[C@H]3[C@H]([C@H](OC(C)=O)[C@H](OC(C)=O)[C@]2(C)[C@@H]2[C@@H]1[C@]1(C)C(=C[C@H]2C)OC(=O)[C@@]1(C)O)[C@]1(C)[C@H](C[C@@H]2O[C@@H]2[C@@H]1OC(C)=O)C(=O)[C@@H]3O [TACCALONOLIDE A]?
**A.** Activity (Mus musculus [1]): -6.3%; Time [2]: 16 days; T/C [3]: 24%; LCK [4]: 4; Activity (HeLa [5]): Active; Activity (HeLa [6]): Active; inhibition (HeLa [7]): Active; LCK [8]: 1; Time [9]: 4 days; T/C [10]: 0%; mortality [11]: 20%; IC50 (HeLa [12]): 594 nM; Activity (Mus musculus [13]): -16.7%

**Q.** With CC(=O)O[C@H]1C[C@H]2[C@H]([C@@H]3[C@@H](O)[C@@H]4[C@H]([C@H](C)C=C5OC(=O)[C@@](C)(O)[C@@]54C)[C@]31C)[C@@H](O)C(=O)[C@H]1C[C@@H]3O[C@@H]3[C@H](OC(C)=O)[C@@]12C [TACCALONOLIDE N] as the compound, how does the inhibition (HeLa [14]) read?
**A.** Active

**Q.** What about the Time [15] of the same compound?
**A.** 1 days

**Q.** What about the Activity (Mus musculus [16]) of the same compound?
**A.** -2.1%

**Q.** And the Activity (Mus musculus [17])?
**A.** -8.2%

**Q.** And the LCK [18]?
**A.** 1.25

**Q.** And the mortality at 288 h [19]?
**A.** 0%

**Q.** What about the T/C [20] of the same compound?
**A.** 0%

**Q.** And the LCK [21]?
**A.** 0.25

**Q.** What about the T/C [22] of the same compound?
**A.** 43%

**Q.** And the Activity (HeLa [23])?
**A.** Active

**Q.** What about the Activity (HeLa [24]) of the same compound?
**A.** Active

**Q.** What about the IC50 (HeLa [12]) of the same compound?
**A.** 247 nM

**Q.** What about the Time [25] of the same compound?
**A.** 5 days
